Assay results: ChEMBL document CHEMBL3779815, “Synthesis of newer 1,2,3-triazole linked chalcone and flavone hybrid compounds and evaluation of their antimicrobial and cytotoxic activities” (Eur J Med Chem, 2016)
Converted amounts (≈) assume the structure as drawn.

Columns and labels:
Pseudomonas aeruginosa = assay: Antibacterial activity against Pseudomonas aeruginosa […] after 18 to 24 hrs by micro-dilution method; assay type: functional
Candida tropicalis = assay: Antifungal activity against Candida tropicalis ATCC 750 after 18 to 24 hrs by micro-dilution method; assay type: functional
Summary of the method: (§1)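 Microdilution MIC run as the antibacterial protocol but on Sabouraud dextrose […] pH 7.3±0.2; compounds 100 to 0.78 μg/mL in twofold steps; saline-prepared inocula 1-2 × 10⁷ cfu/mL, 0.01 mL added; 37 °C aerobic, 18-24 h; MIC read as lowest concentration without visible growth or turbidity; fluconazole reference.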

Enterococcus faecalis = assay: Antibacterial activity against Enterococcus faecalis ATCC 29212 after 18 to 24 hrs by micro-dilution assay; assay type: functional
Aspergillus fumigatus = assay: Antifungal activity against Aspergillus fumigatus clinical isolate after 18 to 24 hrs by micro-dilution method; assay type: functional; summary of the method: as §1
Cryptococcus neoformans = assay: Antifungal activity against Cryptococcus neoformans clinical isolate after 18 to 24 hrs by micro-dilution method; assay type: functional; summary of the method: as §1
Aspergillus niger = assay: Antifungal activity against Aspergillus niger clinical isolate after 18 to 24 hrs by micro-dilution method; assay type: functional; summary of the method: as §1
Shigella boydii = assay: Antibacterial activity against Shigella boydii clinical isolate after 18 to 24 hrs by micro-dilution method; assay type: functional
Klebsiella pneumoniae = assay: Antibacterial activity against Klebsiella pneumoniae ATCC 27736 after 18 to 24 hrs by micro-dilution method; assay type: functional
Plasmodium falciparum = assay: Antimalarial activity against erythrocytic stage of chloroquine sensitive Plasmodium falciparum 3D7 assessed as inhibition of parasitemia after 48 hrs by Giemsa staining based microscopic analysis; assay type: functional, organism-based; conditions: 3D7, 48 h
Summary of the method: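 Asynchronous culture on human O⁺ erythrocytes, 1-1.5% parasitemia, 4% hematocrit, RPMI-1640 with HEPES, NaHCO₃, glutamine, gentamycin, Albumax II; drug 0.10-100 μg/mL, 48 h, 37 °C, medium changed at 24 h; triplicate wells; Giemsa thin smears, about 4,000 erythrocytes counted at 1,000X; % parasitemia inhibition versus control gives IC50.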

Arthrodermataceae = assay: Antifungal activity against Dermatophyte clinical isolate after 18 to 24 hrs by micro-dilution method; assay type: functional; summary of the method: as §1
Candida albicans [1] = assay: Antifungal activity against Candida albicans ATCC 90028 after 18 to 24 hrs by micro-dilution method; assay type: functional; summary of the method: as §1
Escherichia coli = assay: Antibacterial activity against Escherichia coli ATCC 35218 after 18 to 24 hrs by micro-dilution method; assay type: functional
Staphylococcus aureus = assay: Antibacterial activity against Staphylococcus aureus […] after 18 to 24 hrs by micro-dilution method; assay type: functional
Candida albicans [2] = assay: Antifungal activity against Candida albicans clinical isolate after 18 to 24 hrs by micro-dilution method; assay type: functional; summary of the method: as §1
Candida parapsilosis = assay: Antifungal activity against Candida parapsilosis ATCC 22019 after 18 to 24 hrs by micro-dilution method; assay type: functional; conditions: Lodderomyces parapsilosis; summary of the method: as §1
[3] = Cytotoxicity against human HuH7 cells after 72 hrs by MTT assay; assay type: cell-based, Huh-7
Summary of the method: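 Huh-7 cells, 4 × 10³/well in DMEM with 10% FBS and penicillin-streptomycin-glutamine; eight 2-fold dilutions 100-0.78 μg/mL, 72 h; MTT added 2-4 h, then isopropanol/Triton X-100/HCl solubilization 2 h dark, RT; absorbance 570 nm; CC50 as mean of at least two experiments in duplicate.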

SMILES | MIC (Pseudomonas aeruginosa) [µg/mL] | MIC (Candida tropicalis) [µg/mL] | MIC (Enterococcus faecalis) [µg/mL] | MIC (Aspergillus fumigatus) [µg/mL] | MIC (Cryptococcus neoformans) [µg/mL] | MIC (Aspergillus niger) [µg/mL] | MIC (Shigella boydii) [µg/mL] | MIC (Klebsiella pneumoniae) [µg/mL] | IC50 (Plasmodium falciparum) [µg/mL] | MIC (Arthrodermataceae) [µg/mL] | MIC (Candida albicans [1]) [µg/mL] | MIC (Escherichia coli) [µg/mL] | MIC (Staphylococcus aureus) [µg/mL] | MIC (Candida albicans [2]) [µg/mL] | MIC (Candida parapsilosis) [µg/mL] | CC50 at 72 h [3] [µg/mL]
COc1cc(OC)c2c(=O)cc(-c3ccc(OCc4cn(-c5ccc(Cl)cc5)nn4)c(OC)c3)oc2c1 | > 100 | 50 (≈ 96.2 µM) | 100 (≈ 192 µM) | 50 (≈ 96.2 µM) | 12.5 (≈ 24 µM) | 50 (≈ 96.2 µM) | > 100 | > 100 | 5.19 (≈ 9.98 µM) | 12.5 (≈ 24 µM) | 50 (≈ 96.2 µM) | > 100 | > 100 | 12.5 (≈ 24 µM) | 50 (≈ 96.2 µM) | > 100
COc1cc(O)c(C(=O)/C=C/c2ccc(OCc3cn(-c4ccccc4Cl)nn3)c(OC)c2)c(OC)c1 | 12.5 (≈ 23.9 µM) | > 100 | 6.25 (≈ 12 µM) | > 100 | > 100 | > 100 | 6.25 (≈ 12 µM) | 25 (≈ 47.9 µM) | 6.78 (≈ 13 µM) | > 100 | > 100 | 6.25 (≈ 12 µM) | 12.5 (≈ 23.9 µM) | > 100 | > 100 | > 100
COc1cc(OC)c2c(=O)cc(-c3ccc(OCc4cn(-c5ccccc5Cl)nn4)c(OCc4cn(-c5ccccc5Cl)nn4)c3)oc2c1 | > 100 | 12.5 (≈ 17.9 µM) | > 100 | 12.5 (≈ 17.9 µM) | 6.25 (≈ 8.96 µM) | 12.5 (≈ 17.9 µM) | > 100 | > 100 | 8.98 (≈ 12.9 µM) | 12.5 (≈ 17.9 µM) | 12.5 (≈ 17.9 µM) | > 100 | > 100 | 12.5 (≈ 17.9 µM) | 12.5 (≈ 17.9 µM) | > 100
COc1cc(O)c(C(=O)/C=C/c2ccc(OCc3cn(-c4ccc(F)c(Cl)c4)nn3)c(OC)c2)c(OC)c1 | 100 (≈ 185 µM) | > 100 | 50 (≈ 92.6 µM) | > 100 | > 100 | 100 (≈ 185 µM) | 25 (≈ 46.3 µM) | > 100 | 2.74 (≈ 5.07 µM) | > 100 | > 100 | 50 (≈ 92.6 µM) | > 100 | > 100 | > 100 | > 100
COc1cc(OC)c2c(=O)cc(-c3ccc(OCc4cn(-c5ccc(F)c(Cl)c5)nn4)c(OCc4cn(-c5ccc(F)c(Cl)c5)nn4)c3)oc2c1 | 100 (≈ 136 µM) | 100 (≈ 136 µM) | > 100 | > 100 | > 100 | 100 (≈ 136 µM) | > 100 | > 100 | 10.4 (≈ 14.2 µM) | > 100 | > 100 | 100 (≈ 136 µM) | > 100 | > 100 | > 100 | > 100
COc1cc(O)c(C(=O)/C=C/c2ccc(OC)c(OCc3cn(-c4ccccc4Cl)nn3)c2)c(OC)c1 | 100 (≈ 192 µM) | 6.25 (≈ 12 µM) | 25 (≈ 47.9 µM) | 12.5 (≈ 23.9 µM) | 12.5 (≈ 23.9 µM) | 12.5 (≈ 23.9 µM) | 12.5 (≈ 23.9 µM) | > 100 | 8.03 (≈ 15.4 µM) | 12.5 (≈ 23.9 µM) | 6.25 (≈ 12 µM) | 50 (≈ 95.8 µM) | 25 (≈ 47.9 µM) | 12.5 (≈ 23.9 µM) | 12.5 (≈ 23.9 µM) | > 100
COc1cc(OC)c2c(=O)cc(-c3ccc(OCc4cn(-c5ccc(Cl)cc5)nn4)c(OCc4cn(-c5ccc(Cl)cc5)nn4)c3)oc2c1 | 12.5 (≈ 17.9 µM) | > 100 | 12.5 (≈ 17.9 µM) | > 100 | > 100 | > 100 | 25 (≈ 35.8 µM) | 12.5 (≈ 17.9 µM) | 11.3 (≈ 16.2 µM) | > 100 | > 100 | 6.25 (≈ 8.96 µM) | 12.5 (≈ 17.9 µM) | > 100 | > 100 | > 100
COc1cc(O)c(C(=O)/C=C/c2ccc(OCc3cn(-c4ccc(Cl)cc4)nn3)c(OCc3cn(-c4ccc(Cl)cc4)nn3)c2)c(OC)c1 | > 100 | > 100 | > 100 | > 100 | > 100 | > 100 | > 100 | 100 (≈ 143 µM) | 12.8 (≈ 18.2 µM) | > 100 | > 100 | 100 (≈ 143 µM) | > 100 | > 100 | > 100 | > 100
COc1cc(OC)c2c(=O)cc(-c3ccc(OCc4cn(-c5ccccc5Cl)nn4)c(OC)c3)oc2c1 | 50 (≈ 96.2 µM) | > 100 | 50 (≈ 96.2 µM) | > 100 | > 100 | > 100 | > 100 | 100 (≈ 192 µM) | 12.1 (≈ 23.2 µM) | > 100 | > 100 | 100 (≈ 192 µM) | 50 (≈ 96.2 µM) | > 100 | > 100 | > 100
COc1cc(O)c(C(=O)/C=C/c2ccc(OCc3cn(-c4ccc(F)cc4Cl)nn3)c(OCc3cn(-c4ccc(F)cc4Cl)nn3)c2)c(OC)c1 | 100 (≈ 136 µM) | > 100 | > 100 | > 100 | > 100 | > 100 | > 100 | > 100 | 8.55 (≈ 11.6 µM) | > 100 | > 100 | > 100 | > 100 | > 100 | > 100 | > 100
COc1cc(O)c(C(=O)/C=C/c2ccc(OCc3cn(-c4ccccc4Cl)nn3)c(OCc3cn(-c4ccccc4Cl)nn3)c2)c(OC)c1 | > 100 | > 100 | > 100 | > 100 | > 100 | > 100 | > 100 | > 100 | 8.38 (≈ 12 µM) | > 100 | > 100 | > 100 | > 100 | > 100 | > 100 | > 100
